Data taken from the EternaBench riboswitch data.

Test system: MS2 coat protein
Test: apparent Kd, MS2 coat protein; higher = weaker binding; RNA-MaP array; FMN 200 µM where present
Outline: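 The apparent Kd is the median of filtered binding-curve fits, one per cluster, to green signal normalised to red-channel RNA signal and control-cluster median Fmax. The clusters were on Illumina sequencing chips, and stalled E. coli RNA polymerase had transcribed the designs on them. Titration used SNAP-549-labelled MS2 coat protein from 0.7 or 1.5 nM, doubling to 3 µM, without and then with constant ligand, in 100 mM Tris-HCl pH 7.5, 80 mM KCl, 4 mM MgCl2, BSA, DTT, yeast tRNA and Tween-20.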

[1] = designed as: ON switch for flavin mononucleotide, no ligand
[2] = ligand present: flavin mononucleotide, designed as: ON switch for flavin mononucleotide
[3] = designed as: OFF switch for flavin mononucleotide, no ligand
[4] = ligand present: flavin mononucleotide, designed as: OFF switch for flavin mononucleotide

Sequence	apparent Kd [1] [nM]	apparent Kd [2] [nM]	apparent Kd [3] [nM]	apparent Kd [4] [nM]
CGCGGACAAGAGAAGGCCAGACCUUGGAACCUAAGGCACCGCUAGGCAUGGAGGAUAUCUUGACAUGAGGAUCACCCAUGUACA	109	40.9	–	–
AAUUAUUCAGGAGGAUAUCCCAGGACAUGAGGAUCACCCAUGUUCGGGUUGCCCUCAUGAACGCCGGAGAAGGCCUGAACGAAU	–	–	13	17.1
GGGUGACAUGAGGAUCACCCAUGUCAGGAUAUUGAGCUUGAGCUGAAAAGUUCGAGUUCGAGAAGGGACUGCCC	–	–	52	229
UGUGGGAGUCAGAAGGAGUAUUCUACAUGAGGAUCACCCAUGUCUGGUGCUAGGAUAUGGGUCUGGGCGGACUAAGGUCUCGUA	444	243	–	–
UCUAUAAGAAAAUAGACGAAGUGGCCAGAAGGUGAAUGCCACAUGAGGAUCACCCAUGUUUCGAUCAAGGAUAUGGUUUCUCAC	383	99.1	–	–
AUCGUUAACGAAGGAUAUGGUUACAUGAGGAUCACCCAUGUAUUUUUUGUGAUCUUGUUUAAGUUCCAGAAGGUCGUUAACGUA	–	–	551	710
CUAUGCGGAAUAGGAUAUUCAUUCAUGAGGAUAGAAGAAGGGUUACAUGAGGAUCACCCAUGUAUGCACAUGAGGAUCCCUUAG	–	–	247	260
AGGAAGUUAGGAUAUGCUGCUCGUCACUUGCGUGAUGAGUAGCAGAAGGAACAUGAGGAUCACCCAUGUAAAAA	–	–	27.7	22.2
ACCGUAUGAACAUGAGGAUCACCCAUGUAUCCGAAAAGGAAUGAGGAUAUCGAUAGCAAAGCUAUCGAGAAGGCAUGGGACGGU	742	389	–	–
CCGAUGCUUAUAAAACAUGAGGAUCACCCAUGUGAGACACAUGAGGAUAUGCAGGUCAAAGACUUGCAGAAGGCAUAGCGUCGG	644	61.8	–	–
GCGUUGAACGAGAAGGCCAAUACAUGAGGAUCACCCAUGUUAAGAUGUUUUGGAGGAUAUCGUACGCAUUCAAUAUUGCAACGC	–	–	7.63	9.47
UCCUCGUAGUAGAAGGGCGGCCGAAAUCUGCACGCAGGAUAUACAUGAGGAUCACCCAUGUACUGAGCUGAAGAGCACUUGGAA	–	–	11.5	29.5
UGUAUGGACAGAGGAUAUACGGAUAGGAUCUACUAUCUUUCUCAAAUAACAUGAGGAUCACCCAUGUAGAAGGCUGUCCAUACU	–	–	22.4	136
AGCUAGUACCGAGGAUAUACAUACAUGAGGAUCACCCAUGUAUACAUGAACAAUUGAGACUACAUGUAGAAGGCGGUACUAGCA	49.9	18.6	–	–
UUGAUGUCAUCAGGAUAUAGUAUUUAAGACAUAUCUUCUUUCAAACAUGAGGAUCACCCAUGUCGCUAGAAGGGAUGAAUGAUU	–	–	16.6	14.4
CUUUCGUGAGGAUAUCAGUAGUAAUAAUAUAAAAUUACUACUGAGAAGGCACAUGAGGAUCACCCAUGUUCCUC	–	–	24.5	114
AGAGAGUGACAGAAGGGCAAGCUCGAUUGCGGAGAACGCGAUCGAGCUUGCAGGAUAUGUUGAACAUGAGGAUCACCCAUGUCA	7.98	6.94	–	–
AAAUAAAGCAGUGUGGUAAGAUCACAUGAGGAUCACCCAUGUAAGGAUAUCUGUCCUAAAAGGACAGAGAAGGUACGUCACUGC	–	–	18.9	79.6
UAUGAACAUGAGGAUCACCCAUGUGGAAAGGACACAGGAUAUCAUCUCGCACGUGCGAUAUGAGAAGGGUGAUGGU	117	180	–	–
CCCGCUGGAGGAUAUGCACUACGUGUGUUUUCUUUUGAGGCACAUGAGGAUCACCCAUGUAGAAGGCCACGCGG	–	–	97.6	430
ACAUGAGGAUCACCCAUGUUCACAUAGGAUAUUGAUUAUAUUGGUUUUAGAAUAGUAAUUAACCUCAAGAAGGAUGCCUGAUCU	12.5	10.9	–	–
ACCAUUUACUAGUUUUCUAUACAUGAGGAUCACCCAUGUUUUUAGGAUAUCAGCGUGAAACACGCUGAGAAGGAAGAACAUUCG	–	–	22.6	31.2
ACAAGAUCAGGAUAUACAUGAGGAUCACCCAUGUAUAUAAAAAAAGGGCCUUCUACAUGUAGAAGGGAUCUUGU	–	–	13.8	13.7
CUCCGUGGCGAGAAGGGCGGGAUUUUAGGUUCUGUAGGAUAUCGAAACAUGAGGAUCACCCAUGUAUUGAUCGGGUGCAGUGUG	–	–	22	23.2
AUGCUUUAUGUAGGAUAUGCAUACGGUACGUAUGCAGAAGGACAUGAGGAUCACCCAUGUAUAUUAUUAUUACAUAUCAUACAU	–	–	26.6	377
CUGGGUUAGGAGAAGGGCUAGAGUGUGAUAUAUUUGCCCGCGAGCACAUGAGGAUCACCCAUGUAGCAGGAUAUCCAAACCGGU	–	–	7.33	19.5
GACUGCCGAGGAUAUACAUGAGGAUCACCCAUGUGCUUCAGCAUCGAAAGAUGCAUGGGUAGAAGGCGGUAGUC	–	–	27.4	72
ACCAUUUACUAAUUAUCUAUACAUGAGGAUCACCCAUGUUAAGAGGAUAUCAUCGUUCGCCGCGUUGAGAAGGCUUAGCAUUCG	–	–	26.4	101

Sequence	apparent Kd [1] [nM]	apparent Kd [2] [nM]	apparent Kd [3] [nM]	apparent Kd [4] [nM]
CGACUGUGAGGAUAUGGUGAGUAGUGCCUGAGCGCUGCUCACCAGAAGGCACAUGAGGAUCACCCAUGUAUAGC	–	–	41.7	165
GAAGCACAUGAGGAUCACCCAUGUAAGGAUAUAUUUCUGGUCCGGCCGGACCAGUACCGUAGAAGGUAUGUAAA	–	–	13.5	13.9
ACAUACAUUCGAGGAUAUCGGUGAUUAAUUUUACGAGAAGGCGAUUUAAGAUAUAAUAUUUUAGACAUGAGGAUCACCCAUGUA	25.3	23.1	–	–
ACAUGAAAUCGAGGAUAUGCAAAAAAAAAAAAAGCAGAAGGCGAAAAAAAAACUCGAAAAAACAUGAGGAUCACCCAUGUAAAA	–	–	26.4	22.9
UGUGCGUUGAUCUUCGAUCGGUGUACAUGAGGAUCACCCAUGUAGGAUAUUCUAAGACGCAGAUAGGAGAAGGACAUUGGUUUU	–	–	22.9	64.1
GUGUAGAUAGGAUAUACGAGAGUCUAGCGAAGCUAGAUUCUACAUGAGGAUCACCCAUGUAGAAGGGUCUACAC	–	–	16.5	19.2
AGACAUGUCCGAGGAUAUCUGGAAACAUUUCCAAGAGAAGGCGGACAUGAGGAUCACCCAUGUCUCUCCUCAUCAAAUCCAAGU	–	–	10.7	90.9
UUACUCAUGUAAGGAUAUGCAGCCGUGUCGGCUGCAGAAGGUACUAUAAUACAUGAGGAUCACCCAUGUCUAUAAAAUAAAGAC	48	26.8	–	–
UUAUUAAGUGUGAGGAUAUGCUGGUCCUUGGAUCAGCAGAAGGCACAUGAGGAUCACCCAUGUACAAUAUUUUA	–	–	39	230
UGUGCACUAGGAUAUGCGUAAGCUGAUACGUCAGCAGGUCUACAUGAGGAUCACCCAUGUAGAAGGAGUGUACU	–	–	17.1	16.9
UGUGCGUAUGUGAGGAUAUGCUGGUCCUUGGCUCGGCAGAAGGCACAUGAGGAUCACCCAUGUGGUGUCGUACC	–	–	38.6	189
AACGGGUGGGUAGGAUAUGGCUAUGUCUCAUUGCUAGAAGGACCAGCUGCUACAUGAGGAUCACCCAUGUCGUAGUGCACCCAG	421	33.5	–	–
AAAACGUCAGGAUAUACAGAAGAGAUCACAAAAAAAAAAAAACAUGAGGAUCACCCAUGUAGAAGGGACAAAAA	–	–	138	188
AAAUUCCUCACAGGAUAUCCUACAUGAGGAUCACCCAUGUACUAACUGAGCAAAUUGCAACAAAAGGAGAAGGGUGAGGUGAAG	36.3	4.25	–	–
AAAAAACAUGAGGAUCACCCAUGUGAGGAUAUCGAGAAGAAGAAGAAGAAGAAGAGAACGAGAAGGCACAAAAA	–	–	47.4	51.5
AGUAACAGAGGAUAUACUGUUUUAUGUGUUUGUUGUUUUAAACAUGAGGAUCACCCAUGUAGAAGGCUGAAUAA	–	–	20.1	21.2
GCUAUAGAUGUAGGAUAUCAUAUAGAAGCUAUGUGAGAAGGACAUGAGGAUCACCCAUGUCAAUGGAUGGAGAGAAGUUAUGGC	–	–	75.3	104
UUUGGGUGGCUGGAGGAUAUUCGAGUGGUAACAUGAGGAUCACCCAUGUGUCGCGCGGUACACGAGGAGAAGGCUGGCGGCCGUU	56.5	18.9	–	–
CUGAUGUUAGGAUAUCAGGCGCCCGCCACUAGCAGGGCGCAUGAGAAGGGACAUGAGGAUCACCCAUGUAGUAA	–	–	31.6	54.5
CUUUUGUGAGGAUAUUCGUAGUAGGGUCAUGGCACUAUUAUGGAGAAGGCACAUGAGGAUCACCCAUGUACCUU	–	–	16.6	29.3
UGUCGGAGCAGAGGAUAUUACAUGAGGAUCACCCAUGUAUGAACCAAUAGCUGGAAACAGCAAGGUAAGAAGGCUGCUCCGACA	–	–	5.24	9.98
AUUUGCCUAGGAUAUACUCGGGCCCGCUCAUACUCCAAUGGACAUGAGGAUCACCCAUGUAGAAGGAGGAACCA	–	–	16	20
UCAACCAGCGCCAGUUGAACAUGAGGAUCACCCAUGUACUCCAGAAGGCCGCCCAAGAACGGAGUGGAGGAUAUGGAGGUUCUC	28.5	18.4	–	–
CUGUGACGGUGCGCAAGUGGACGUAGAAGGGUCACAUGAGGAUCACCCAUGUGGGCCUGCUAGUGACAGGAUAUACGUUCGUGC	–	–	–	65.2
AAUAACAGAGGAUAUACUGUUUUAUGUGUUUGUUGUUUUAAACAUGAGGAUCACCCAUGUAGAAGGCUGAAUAA	–	–	19.3	20.3
UUCCUACAUGAGGAUCACCCAUGUCAGGAUAUGUAGACGCAAAUUUACGAUUUGCGGAAUAGAAGGGACGUGAC	–	–	24.1	25.9
UAUAAUAUUAUAGGAUAUGGAUACGAUACGUAUCCAGAAGGGUGAUUAUAAUAUAAUCUAUACAUGAGGAUCACCCAUGUUUAU	228	98	–	–
